Test [1] relates to Rattus norvegicus. Put plainly: Brain Uptake of compound was measured after 2 min of administration. The class given is functional, organism-based. Put shortly:
(§1)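 Tc-99m complex injected into rats, three per time point. At set times, 1 mL blood was drawn by cardiac puncture and the animal was killed by cardiectomy. Organs were excised, weighed and gamma-counted. Percent dose per organ came from comparing tissue counts with dilutions of the injected dose, reported as the mean with the range across the three rats.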

Test [2] can be described thus: Ratio of brain dose per gram to the blood dose per gram measured at 15 min. The class given is functional, tissue-based. Put shortly: (§2)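 Rats (three per time point) were given the Tc-99m complex, then sampled by cardiac puncture, killed, and had organs excised and gamma-counted against injected-dose dilutions. Percent dose/organ was converted to percent dose/gram using mean organ weights (brain 1.65 g; blood 18 g). The ratio is (brain dose/gram)/(blood dose/gram).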

Test [3] in a line: Ratio of brain dose per gram to the blood dose per gram measured at 2 min. Type of test: functional, tissue-based. Put shortly:
as §2

Test [4] concerns Rattus norvegicus. Description: Brain Uptake of compound was measured after 15 min of administration. Type of test: functional, organism-based. Summed up:
as §1

As to “Tc-labeled 3,3,10,10-tetramethyl-6-(2-methylhexahydro-1-pyridinylmethyl)-1-acetone2,11-dithia-5-azonia-8-azatricyclo[6.3.0.01,5]undecane”, the Uptake value is 0.61 with Rattus norvegicus [1] and 0.35 in the test with Rattus norvegicus [4]. Further, the values for the Ratio in test [2] and in test [3] were 1.84 and 1.06, respectively.
For the substance “Tc-labeled 3,3,10,10-tetramethyl-6-(2-methylhexahydro-1-pyridinylmethyl)-1-acetone2,11-dithia-5-azonia-8-azatricyclo[6.3.0.01,5]undecane (isomer)”, the Uptake value in the test on Rattus norvegicus [1] stood at 1.8; in the test with Rattus norvegicus [4], 0.54. Further, the figures for the Ratio in test [2] and in test [3] were 3.84 and 4.96, respectively.
For “Tc-labeled 3,3,10,10-tetramethyl-6-(2,6-dimethylhexahydro-1-pyridinylmethyl)-1-acetone2,11-dithia-5-azonia-8-azatricyclo[6.3.0.01,5]undecane (isomer)” the same measures were 1.19, 0.54, 2.07 and 1.98.

The values above are taken from ChEMBL document CHEMBL1124102, “Synthesis and biodistribution of 99mTc-labeled piperidinyl bis(aminoethanethiol) complexes: potential brain perfusion imaging agents for single photon emission computed tomography” (J Med Chem, 1988).
